Experimental data gathered from unrelated publications.
Compare with care: the assays were run in different laboratories.
SLC5A7: High affinity choline transporter 1 (SLC5A7, Homo sapiens, UniProt Q9GZV3)
EEF2K: Eukaryotic elongation factor 2 kinase (EEF2K, Homo sapiens, UniProt O00418)
MMP1: Interstitial collagenase (MMP1, Homo sapiens, UniProt P03956)
CASP9: Caspase-9 (CASP9, Homo sapiens, UniProt P55211)

Compound	target	test	setting	inhibition [%]
Cc1ncc(C)n2nc(/C=C/c3nc(N4CCCC4)cc(N4CCOCC4)n3)nc12	SLC5A7	ligand displacement	10 µM	14
COc1cc(Nc2ncc(F)c(Nc3ccc4c(n3)NC(=O)C(C)(C)O4)n2)cc(OC)c1OC	TRAF2 and NCK-interacting protein kinase (TNIK, Homo sapiens, UniProt Q9UKE5)	binding	10 µM	56
C#Cc1n[nH]c2c(-c3cn([C@@H](C)c4ccccc4)c(=O)[nH]c3=O)cc(F)cc12	EEF2K	enzyme activity, inhibitor	0.1 µM	2.3
CN(C)C(=O)COC(=O)Cc1ccc(OC(=O)c2ccc(NC(=N)N)cc2)cc1	Ubiquitin carboxyl-terminal hydrolase 7 (USP7, Homo sapiens, UniProt Q93009)	enzyme activity, inhibitor	10 µM	0
CCN(CC)CCCC[C@H](NC(=O)[C@H](CC(C)C)NC(=O)[C@H](C)NC(=O)[C@H](Cc1ccccc1)NC(=O)c1ccc(C(C)(C)C)cc1)C(=O)N[C@@H](CO)C(=O)OC	C-C chemokine receptor type 1 (CCR1, Homo sapiens, UniProt P32246)	ligand displacement, radioligand	10 µM	7
CCOC(=O)c1ccc(OC(=O)CCCCCNC(=N)N)cc1	MMP1	enzyme activity, inhibitor	10 µM	2
COc1ccc(S(=O)(=O)N2CCCCC2)cc1C	Corticotropin-releasing factor receptor 1 (CRHR1, Homo sapiens, UniProt P34998)	ligand displacement, radioligand	10 µM	< 30
COC(=O)CC[C@H](NC(=O)[C@H](CC(C)C)NC(=O)OCc1ccccc1)C(=O)N[C@@H](Cc1cnc[nH]1)C(=O)N[C@@H](CC(=O)OC)C(=O)CF	CASP9	enzyme activity, inhibitor	10 µM	86
CN(CCN1CCC(OC(=O)Nc2ccccc2-c2ccccc2)CC1)C(=O)c1ccc(CN2CCC(C(N)=O)CC2)cc1	SLC5A7	ligand displacement, radioligand	1 µM	-6
Cn1cc(-c2cccc(N3CCc4c(sc5c4CC(C)(C)C5)C3=O)c2CO)cc(Nc2ccncn2)c1=O	EEF2K	enzyme activity, inhibitor	1 µM	2
O=C(Nc1cccnn1)N1CCN([C@@H]2CCOc3cc(C(F)(F)F)ccc32)CC1	CASP9	cell-free assay	20 µM	-4
CCOC(=O)N1C[C@H]2C[C@@H]1C[C@@H]2c1ccc(-c2cc(C(=O)OCC(=O)N(C)C)cc3cc(-c4ccc(C(F)(F)F)cc4)ccc23)cc1	P2Y purinoceptor 14 (P2RY14, Homo sapiens, UniProt Q15391)	cell-free assay, inhibitor	10 µM	12.2
N=C(N)c1ccc2cc(OC(=O)c3ccc(N=C(N)N)cc3)ccc2c1	CASP9	enzyme activity, inhibitor	10 µM	0
C#Cc1n[nH]c2c(-c3cn(C(C)c4ccccn4)c(=O)[nH]c3=O)cc(F)cc12 (stereo not shown)	TGF-beta receptor type-1 (TGFBR1, Homo sapiens, UniProt P36897)	enzyme activity, inhibitor	1 µM	25.2
COc1ccc(S(=O)(=O)N(CC(=O)NO)CC(C)C)cc1	MMP1	enzyme activity, inhibitor	1 µM	26
C[C@H](C(=O)N[C@H]1COc2ccccc2[C@@H]1S(C)(=O)=O)c1ccc(F)cc1	MMP1	enzyme activity, inhibitor	10 µM	13
